Measured values taken from ChEMBL document CHEMBL4014339, “Discovery of 1,4-Benzodiazepine-2,5-dione (BZD) Derivatives as Dual Nucleotide Binding Oligomerization Domain Containing 1/2 (NOD1/NOD2) Antagonists Sensitizing Paclitaxel (PTX) To Suppress Lewis Lung Carcinoma (LLC) Growth in Vivo” (J Med Chem, 2017).
pIC50: −log10 of the molar value. Active and inactive are the calls of the source. The calls are words filed in the database; no cut-off is given here.

Experiments:
[1] = molecular target: T1, Nucleotide-binding oligomerization domain-containing protein 1 (Homo sapiens) (UniProt Q9Y239); assay: Antagonist activity at human NOD1 expressed in HEK-blue cells assessed as inhibition of C12-iE-DAP-stimulated cell activation at 5 uM preincubated for 3 hrs followed by C12-iE-DAP addition measured after 20 hrs by SEAP reporter gene assay; format: cell-based
T1 sequence (whole entry): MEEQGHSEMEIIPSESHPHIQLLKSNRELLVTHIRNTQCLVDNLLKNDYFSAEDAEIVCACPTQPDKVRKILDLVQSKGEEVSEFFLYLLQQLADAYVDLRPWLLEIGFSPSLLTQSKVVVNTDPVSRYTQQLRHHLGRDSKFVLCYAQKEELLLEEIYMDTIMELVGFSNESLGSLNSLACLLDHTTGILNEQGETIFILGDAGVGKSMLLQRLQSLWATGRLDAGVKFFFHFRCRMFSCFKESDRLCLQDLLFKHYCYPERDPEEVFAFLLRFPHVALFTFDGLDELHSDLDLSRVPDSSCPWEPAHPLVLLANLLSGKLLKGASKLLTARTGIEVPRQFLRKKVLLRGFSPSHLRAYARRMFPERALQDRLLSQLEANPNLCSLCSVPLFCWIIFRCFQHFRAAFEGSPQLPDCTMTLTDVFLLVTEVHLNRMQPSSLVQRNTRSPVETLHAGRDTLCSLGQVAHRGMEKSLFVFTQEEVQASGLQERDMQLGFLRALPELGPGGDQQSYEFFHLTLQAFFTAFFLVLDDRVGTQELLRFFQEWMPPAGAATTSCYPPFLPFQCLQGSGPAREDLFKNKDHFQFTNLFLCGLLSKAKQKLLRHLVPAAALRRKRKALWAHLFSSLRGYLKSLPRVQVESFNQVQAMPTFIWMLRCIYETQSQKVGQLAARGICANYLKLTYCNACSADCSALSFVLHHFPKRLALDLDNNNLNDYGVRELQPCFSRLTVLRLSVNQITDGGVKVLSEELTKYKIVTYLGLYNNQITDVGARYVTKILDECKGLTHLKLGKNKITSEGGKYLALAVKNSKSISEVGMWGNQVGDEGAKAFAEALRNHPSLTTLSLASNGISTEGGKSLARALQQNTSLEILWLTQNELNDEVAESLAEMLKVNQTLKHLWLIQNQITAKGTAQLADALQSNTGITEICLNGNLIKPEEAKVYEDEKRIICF

[2] = molecular target: T2, Nucleotide-binding oligomerization domain-containing protein 1 (Homo sapiens, UniProt Q9Y239); assay: Antagonist activity at human NOD1 expressed in HEK-blue cells assessed as inhibition of C12-iE-DAP-stimulated cell activation preincubated for 3 hrs followed by C12-iE-DAP addition measured after 20 hrs by SEAP reporter gene assay; format: cell-based
T2 sequence (Q9Y239 whole entry): T1 sequence (whole entry)
In short: (§1)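 HEK-Blue hNOD1 or hNOD2 cells preincubated with compound 3 h, then stimulated 20 h with C12-iE-DAP 50 ng/mL (NOD1) or MDP 100 ng/mL (NOD2); SEAP in supernatant quantified. Primary screen at 10 μM, hits repeated in triplicate; IC50 from dose-response, mean ± SD (n = 3), only for compounds reaching ≥50% inhibition at the screening concentration.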

[3] = molecular target: T3, Nucleotide-binding oligomerization domain-containing protein 2 (Homo sapiens, UniProt Q9HC29); assay: Antagonist activity at human NOD2 expressed in HEK-Blue cells assessed as inhibition of MDP-stimulated cell activation preincubated for 3 hrs followed by MDP addition measured after 20 hrs by SEAP reporter gene assay; format: cell-based; in short: as §1
T3 sequence (Q9HC29 whole entry, the tested form may be a part): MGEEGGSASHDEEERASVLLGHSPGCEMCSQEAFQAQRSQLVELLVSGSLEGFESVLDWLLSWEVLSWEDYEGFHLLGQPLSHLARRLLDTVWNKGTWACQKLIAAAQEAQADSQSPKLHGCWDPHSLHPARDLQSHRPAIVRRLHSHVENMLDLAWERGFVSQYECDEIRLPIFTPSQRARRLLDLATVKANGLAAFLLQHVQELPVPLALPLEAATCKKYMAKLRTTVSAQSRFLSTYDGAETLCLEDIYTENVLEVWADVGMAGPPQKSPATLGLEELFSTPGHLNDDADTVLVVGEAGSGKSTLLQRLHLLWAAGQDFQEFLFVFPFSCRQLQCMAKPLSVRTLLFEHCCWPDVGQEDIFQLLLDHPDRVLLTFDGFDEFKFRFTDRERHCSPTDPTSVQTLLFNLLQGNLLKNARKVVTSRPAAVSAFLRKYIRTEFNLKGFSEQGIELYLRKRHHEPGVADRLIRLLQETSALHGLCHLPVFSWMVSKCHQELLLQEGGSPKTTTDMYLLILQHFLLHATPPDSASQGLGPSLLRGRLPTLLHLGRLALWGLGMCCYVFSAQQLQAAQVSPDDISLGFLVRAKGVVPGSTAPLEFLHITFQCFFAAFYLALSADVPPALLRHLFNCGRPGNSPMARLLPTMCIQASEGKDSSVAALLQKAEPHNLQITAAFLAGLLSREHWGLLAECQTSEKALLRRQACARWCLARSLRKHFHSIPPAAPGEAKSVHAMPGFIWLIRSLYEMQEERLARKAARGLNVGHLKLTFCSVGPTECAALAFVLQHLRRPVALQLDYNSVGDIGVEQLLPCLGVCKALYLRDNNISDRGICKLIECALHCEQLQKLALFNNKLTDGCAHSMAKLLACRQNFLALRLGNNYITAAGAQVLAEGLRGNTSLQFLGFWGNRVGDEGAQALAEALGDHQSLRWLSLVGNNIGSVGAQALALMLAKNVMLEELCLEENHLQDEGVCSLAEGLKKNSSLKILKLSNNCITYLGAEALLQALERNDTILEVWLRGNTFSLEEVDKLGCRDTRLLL

[4] = molecular target: Toll-like receptor 4 (Homo sapiens) (UniProt O00206); assay: Inhibition of human TLR4 expressed in HEK-Blue cells assessed as reduction in LPS-EK-stimulated SEAP release preincubated for 3 hrs followed by LPS-EK addition measured after 20 hrs by spectrophotometric analysis; format: cell-based
Chain of Toll-like receptor 4 (Homo sapiens) (O00206 whole entry, the tested form may be a part): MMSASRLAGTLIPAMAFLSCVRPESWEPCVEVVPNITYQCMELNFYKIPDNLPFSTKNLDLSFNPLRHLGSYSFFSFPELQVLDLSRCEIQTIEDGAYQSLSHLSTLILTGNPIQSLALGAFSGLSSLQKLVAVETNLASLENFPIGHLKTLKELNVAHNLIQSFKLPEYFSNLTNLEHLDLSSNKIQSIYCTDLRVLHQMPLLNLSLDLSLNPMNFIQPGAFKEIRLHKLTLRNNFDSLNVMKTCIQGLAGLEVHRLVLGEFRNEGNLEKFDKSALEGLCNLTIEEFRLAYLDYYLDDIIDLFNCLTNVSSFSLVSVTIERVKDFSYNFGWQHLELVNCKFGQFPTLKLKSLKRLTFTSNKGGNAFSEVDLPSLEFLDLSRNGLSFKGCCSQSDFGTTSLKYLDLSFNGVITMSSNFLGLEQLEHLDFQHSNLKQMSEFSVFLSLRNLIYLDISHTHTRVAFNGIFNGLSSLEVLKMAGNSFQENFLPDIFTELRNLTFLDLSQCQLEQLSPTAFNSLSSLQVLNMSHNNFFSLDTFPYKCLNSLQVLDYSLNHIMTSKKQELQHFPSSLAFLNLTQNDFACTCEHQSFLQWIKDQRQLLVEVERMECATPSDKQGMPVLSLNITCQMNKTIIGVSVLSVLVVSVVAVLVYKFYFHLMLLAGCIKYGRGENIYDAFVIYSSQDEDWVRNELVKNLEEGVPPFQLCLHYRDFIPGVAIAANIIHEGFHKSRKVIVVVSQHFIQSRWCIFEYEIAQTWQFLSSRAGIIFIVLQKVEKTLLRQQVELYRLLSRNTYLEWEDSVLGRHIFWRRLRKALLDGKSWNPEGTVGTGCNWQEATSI

[5] = molecular target: T3, Nucleotide-binding oligomerization domain-containing protein 2; assay: Inhibition of NOD2 in human PBMC-derived macrophages assessed as reduction in MDP-stimulated IL6 mRNA expression at 10 uM preincubated for 1 hr followed by MDP stimulation for 90 mins by RT-qPCR analysis
In short: (§2)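 Human CD14+ monocytes from donor PBMC, differentiated 7 days with M-CSF 20 ng/mL to macrophages; 1.0 × 10^6 cells pretreated 1 h with compound (final 0.1% DMSO), then C12-iE-DAP 500 ng/mL or MDP 5 μg/mL for 90 min. IL-6/TNF-α mRNA by qRT-PCR, normalized to GAPDH; stimulated response set to 100%.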

[6] = molecular target: T1, Nucleotide-binding oligomerization domain-containing protein 1 (Homo sapiens); assay: Inhibition of NOD1 in human PBMC-derived macrophages assessed as reduction in C12-iE-DAP-stimulated IL6 mRNA expression preincubated for 1 hr followed by C12-iE-DAP stimulation for 90 mins by RT-qPCR analysis; in short: as §2
[7] = molecular target: T1, Nucleotide-binding oligomerization domain-containing protein 1 (Homo sapiens); assay: Inhibition of NOD1 in human PBMC-derived macrophages assessed as reduction in C12-iE-DAP-stimulated TNFalpha mRNA expression preincubated for 1 hr followed by C12-iE-DAP stimulation for 90 mins by RT-qPCR analysis; in short: as §2
[8] = molecular target: T3, Nucleotide-binding oligomerization domain-containing protein 2; assay: Inhibition of NOD2 in human PBMC-derived macrophages assessed as reduction in MDP-stimulated TNFalpha mRNA expression preincubated for 1 hr followed by MDP stimulation for 90 mins by RT-qPCR analysis; in short: as §2
[9] = molecular target: T1, Nucleotide-binding oligomerization domain-containing protein 1 (Homo sapiens); assay: Inhibition of NOD1 in human THP1 cells assessed as suppression of C12-iE-DAP-stimulated JNK phosphorylation at 1 to 10 uM preincubated for 1 hr followed by C12-iE-DAP stimulation after 45 mins by Western blot analysis; format: cell-based
In short: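 PMA (20 ng/mL, 48 h)-differentiated THP1 macrophages rested 24 h in PMA-free medium, serum-starved (0.1% FBS) overnight, pretreated 1 h with compound, stimulated 45 min with C12-iE-DAP 50 ng/mL. Lysates run on 8% SDS-PAGE, immunoblotted for phospho and total RIP2, p38, JNK, ERK and IκBα.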

[10] = molecular target: T1, Nucleotide-binding oligomerization domain-containing protein 1 (Homo sapiens); assay: Inhibition of NOD1 in human PBMC-derived macrophages assessed as reduction in C12-iE-DAP-stimulated JNK phosphorylation at 1 to 10 uM preincubated for 1 hr followed by C12-iE-DAP stimulation for 45 mins by Western blot analysis
[11] = molecular target: T1, Nucleotide-binding oligomerization domain-containing protein 1 (Homo sapiens); assay: Inhibition of NOD1 in human PBMC-derived macrophages assessed as reduction of C12-iE-DAP-mediated decrease in IkBalpha levels at 1 to 10 uM preincubated for 1 hr followed by C12-iE-DAP stimulation for 45 mins by Western blot analysis
[12] = molecular target: T3, Nucleotide-binding oligomerization domain-containing protein 2; assay: Inhibition of human NOD2 expressed in HEK293 cells assessed as reduction of MDP-mediated decrease in IkBalpha levels preincubated for 1 hr followed by MDP addition measured after 1 hr by Western blot analysis
[13] = molecular target: T3, Nucleotide-binding oligomerization domain-containing protein 2; assay: Inhibition of NOD2 in human PBMC-derived macrophages assessed as reduction in MDP-stimulated p38 phosphorylation at 1 to 10 uM preincubated for 1 hr followed by MDP stimulation for 1 hr by Western blot analysis

`CCCNC(=O)CC[C@H]1NC(=O)c2cc(Oc3cccc(N(C)C)c3)c(NC(=O)COCc3ccccc3)cc2NC1=O` was tested, and the inhibition [1] was 77.7%, the pIC50 [2] was 5.63 and the pIC50 [3] was 5.38. The inhibition [4] was “inactive”, the inhibition [5] was “Active” and the inhibition [6] was “Dose-dependent effect”. The inhibition [7] was “Dose-dependent effect”, the inhibition [8] was “Dose-dependent effect” and the inhibition [9] was “Active”. For the same molecule, the inhibition [10] was “Active”, the inhibition [11] was “Active” and the inhibition [12] was “Dose-dependent effect”. For the same molecule, the inhibition [13] was “Active”.
